ChEMBL document CHEMBL1154802, “Antiestrogenic constituents of the Thai medicinal plants Capparis flavicans and Vitex glabrata” (2009)
Calls of active or inactive are those of the source. The calls are words filed in the database; no cut-off is given here.

Tests used:
MCF7 [1] = assay: Stimulation of human MCF7 cell proliferation up to 100 uM after 96 hrs by alamar blue assay relative to estradiol; type: functional, cell-based
Procedure, shortened: (§1)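 Compounds were given alone at 0.1, 1, 10 and 100 µM, and stimulation of proliferation was compared with estradiol at 1–100 pM. Cell proliferation assay as in an earlier report.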

T47D [2] = assay: Stimulation of human T47D cell proliferation up to 100 uM after 96 hrs by alamar blue assay relative to estradiol; type: functional, cell-based; procedure, shortened: as §1
MCF7 [3] = assay: Antiestrogenic activity in human MCF7 cells assessed as drug level causing inhibition of 100 pM E2-enhanced cell proliferation to level equivalent to 50 pM E2 after 96 hrs by alamar blue assay; type: functional
Procedure, shortened: (§2)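 Cells seeded at 1 × 10^4 per well in phenol red-free RPMI with 5% DCC-treated FBS. E2 was added from a 20 nM solution to give 100 pM and preincubated 1 h at 37 °C, 5% CO2. Compounds were then added at 0.1, 1, 10 and 100 µM for 96 h, with serially diluted tamoxifen as positive control. Antagonism was judged from cell populations. iEqE values were obtained by linear regression over four concentrations.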

MCF7 [4] = assay: Antiestrogenic activity in human MCF7 cells assessed as drug level causing inhibition of 100 pM E2-enhanced cell proliferation to level equivalent to 10 pM E2 after 96 hrs by alamar blue assay; type: functional; procedure, shortened: as §2
MCF7 [5] = assay: Antiestrogenic activity in human MCF7 cells assessed as drug level causing inhibition of 100 pM E2-enhanced cell proliferation to level equivalent to 1 pM E2 after 96 hrs by alamar blue assay; type: functional; procedure, shortened: as §2
T47D [6] = assay: Antiestrogenic activity in human T47D cells assessed as drug level causing inhibition of 100 pM E2-enhanced cell proliferation to level equivalent to 50 pM E2 after 96 hrs by alamar blue assay; type: functional; procedure, shortened: as §2
T47D [7] = assay: Antiestrogenic activity in human T47D cells assessed as drug level causing inhibition of 100 pM E2-enhanced cell proliferation to level equivalent to 10 pM E2 after 96 hrs by alamar blue assay; type: functional; procedure, shortened: as §2
T47D [8] = assay: Antiestrogenic activity in human T47D cells assessed as drug level causing inhibition of 100 pM E2-enhanced cell proliferation to level equivalent to 1 pM E2 after 96 hrs by alamar blue assay; type: functional; procedure, shortened: as §2
MCF7 [9] = assay: Antiestrogenic activity in human MCF7 cells assessed as inhibition of E2-enhanced cell proliferation at 0.1 to 100 uM after 96 hrs by alamar blue assay; type: functional; procedure, shortened: as §2
T47D [10] = assay: Antiestrogenic activity in human T47D cells assessed as inhibition of E2-enhanced cell proliferation at 0.1 to 100 uM after 96 hrs by alamar blue assay; type: functional; procedure, shortened: as §2

SMILES	Activity (MCF7 [1])	Activity (T47D [2])	Activity (MCF7 [3]) [µM]	Activity (MCF7 [4]) [µM]	Activity (MCF7 [5]) [µM]	Activity (T47D [6]) [µM]	Activity (T47D [7]) [µM]	Activity (T47D [8]) [µM]	inhibition (INH) (MCF7 [9]) [%]	inhibition (INH) (T47D [10]) [%]
O=c1cc(-c2ccc(O)cc2)oc2cc(O[C@@H]3O[C@H](CO)[C@@H](O)[C@H](O)[C@H]3O)cc(O)c12 [APIGETRIN]	inactive	inactive	<0.1	<0.1	>100	<0.1	<0.1	2	>90	–
COc1cc(/C=C/CO)ccc1O[C@@H]1O[C@H](COC(=O)/C=C/c2ccc(O)c(O)c2)[C@@H](O)[C@H](O)[C@H]1O [KHAINAOSIDE C]	inactive	inactive	4	4	5	<0.1	<0.1	>100	–	>90
COc1cc([C@H]2OC[C@H]3[C@@H]2CO[C@@H]3c2cc(OC)c(O[C@@H]3O[C@H](CO)[C@@H](O)[C@H](O)[C@H]3O)c(OC)c2)ccc1O	inactive	inactive	<0.1	<0.1	>100	<0.1	2	>100	>90	–
Nc1ncnc2c1ncn2[C@@H]1O[C@H](CO)[C@@H](O)[C@H]1O [ADENOSINE]	inactive	inactive	<0.1	<0.1	>100	2	69	>100	>90	–
CCCc1ccc(O[C@@H]2O[C@H](CO)[C@@H](O)[C@H](O)[C@H]2O)c(OC)c1	inactive	inactive	<0.1	<0.1	0.4	<0.1	>100	>100	–	>50
COc1cc([C@H]2OC[C@H]3[C@@H]2CO[C@@H]3c2ccc(O[C@@H]3O[C@H](CO)[C@@H](O)[C@H](O)[C@H]3O)c(OC)c2)ccc1O	inactive	inactive	<0.1	<0.1	<0.1	<0.1	<0.1	>100	–	>90
COc1cc([C@H]2OC[C@H]3[C@@H]2CO[C@@H]3c2cc(OC)c(O)c(OC)c2)ccc1O[C@@H]1O[C@H](CO)[C@@H](O)[C@H](O)[C@H]1O [ISOEUCOMMIN A]	inactive	inactive	<0.1	<0.1	<0.1	<0.1	<0.1	>100	–	>90
COc1cc(/C=C/C(=O)O[C@H]2C[C@@H]3C(C(=O)O)=CO[C@@H](O[C@@H]4O[C@H](CO)[C@@H](O)[C@H](O)[C@H]4O)[C@@H]3[C@@H]2C)ccc1O [KHAINAOSIDE B]	inactive	inactive	<0.1	<0.1	>100	<0.1	<0.1	>100	>90	>90
COc1cc(O)ccc1O[C@@H]1O[C@H](CO[C@@H]2OC[C@@H](O)[C@H](O)[C@H]2O)[C@@H](O)[C@H](O)[C@H]1O [CAPPAROSIDE A]	inactive	inactive	<0.1	0.3	>100	<0.1	>100	>100	–	>50
COc1cc(O[C@@H]2O[C@H](CO)[C@@H](O)[C@H](O)[C@H]2O)cc(OC)c1O [KOABURASIDE]	inactive	inactive	<0.1	<0.1	>100	2	37	70	>90	–
OC[C@H]1O[C@@H](Oc2cc([C@H]3OC[C@]4(O)[C@@H](c5ccc6c(c5)OCO6)OC[C@]34O)ccc2O)[C@H](O)[C@@H](O)[C@@H]1O [KHAINAOSIDE A]	inactive	inactive	<0.1	<0.1	<0.1	<0.1	<0.1	3	–	–
COc1cc(C[C@H](CO)[C@@H](CO[C@@H]2O[C@H](CO)[C@@H](O)[C@H](O)[C@H]2O)Cc2cc(OC)c(O)c(OC)c2)cc(OC)c1O	inactive	inactive	<0.1	0.8	93	0.6	>100	>100	–	–
COc1cc([C@H](O[C@@H]2O[C@H](CO)[C@@H](O)[C@H](O)[C@H]2O)[C@@H](CO)Oc2c(OC)cc(/C=C/CO)cc2OC)ccc1O	inactive	inactive	<0.1	6	>100	<0.1	>100	>100	–	>50
